The subject of test [1] is HepG2. Put plainly: Cytotoxicity against human HepG2 cells after 72 hrs by MTT colorimetric method. The class given is functional, cell-based. The following applies: HepG2, 72 h. A general note: Tetrazolium dyes change colour on reduction, which living cells bring about.
Test [2] is described as follows: Cytotoxicity against human Hep3B cells after 72 hrs by MTT colorimetric method. The class given is functional, cell-based, Hep 3B2. The method in brief: (§1)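 Cell lines from ATCC, grown in RPMI-1640 with 10% FBS, 100 U/mL penicillin and 100 µg/mL streptomycin at 37 °C, humidified 5% CO₂. Seeded at 5000-10000 cells/well, treated on day two for 72 h. Attached cells then given MTT (0.5 mg/mL, 1 h), formazan solubilized in DMSO, colorimetric readout. IC₅₀ values reported.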

The test system of test [3] is MDA-MB-231. Put plainly: Cytotoxicity against human MDA-MB-231 cells after 72 hrs by MTT colorimetric method. The format is functional, cell-based. The following applies: MDA-MB-231, 72 h. In short, it runs like this:
as §1

Test [4] relates to MCF7. The test can be described thus: Cytotoxicity against human MCF7 cells after 72 hrs by MTT colorimetric method. The class given is functional, cell-based. Particulars: MCF7, 72 h. The method in brief:
as §1

The test system of test [5] is A549. Put plainly: Cytotoxicity against human A549 cells after 72 hrs by MTT colorimetric method. The format is functional, cell-based. Particulars: A549, 72 h. The method in brief: as §1

Molecules are shown by their SMILES. Bounds are passed on as bounds.

As to `COc1cc(O)c2c(=O)cc(C3(O)C=CC(=O)C=C3)oc2c1`, the IC50 (commonly the concentration needed to halve the response being measured) in test [1] was 570 nM; in test [2], 670 nM; in test [3], 430 nM; in test [4], 1700 nM; in test [5], 3100 nM.

Take `O=C1C=CC(O)(c2cc(=O)c3c(ccc4ccccc43)o2)C=C1`: the IC50 in test [1] is 3550 nM; in test [2], 300 nM; in test [3], 390 nM; in test [4] it was 660 nM; in test [5], 1810 nM.

As for `COC1(c2cc(=O)c3c(ccc4ccccc43)o2)C=CC(=O)C=C1`, the IC50 in test [1] is 9940 nM; in test [2], 1100 nM; in test [3] it was 1160 nM; in test [4], 2700 nM; in test [5], 25800 nM.

As to `COc1cc(OC)c2c(=O)cc(C3(O)C=CC(=O)C=C3)oc2c1`, the 50% inhibitory concentration (IC50) in test [1] turned out to be 5030 nM; in test [2], 670 nM; in test [3], 540 nM; in test [4], 1210 nM; in test [5] it was 1270 nM.

In the case of `O=C1C=CC(O)(c2cc(=O)c3ccccc3o2)C=C1`, the IC50 in test [1] came to 6730 nM; in test [2], 1260 nM; in test [3], 710 nM; in test [4], 1730 nM; in test [5], 5240 nM.

In the case of `O=C1C=CC(O)(c2cc(=O)c3c(O)cccc3o2)C=C1`, the IC50 in test [1] amounted to 4960 nM; in test [2] it was 1300 nM; in test [3], 670 nM; in test [4], 3440 nM; in test [5] it was 5070 nM.

As to `COC1(c2cc(=O)c3c(O)cccc3o2)C=CC(=O)C=C1`, the IC50 came out at 26900 nM in test [1]; 2320 nM in test [2]; 1900 nM in test [3]; 5460 nM in test [4]; 57600 nM in test [5].

In the case of `COc1cc(OC)c2c(=O)cc(C3(OC)C=CC(=O)C=C3)oc2c1`, the concentration for half-maximal inhibition (IC50) was 27000 nM in test [1]; 3780 nM in test [2]; 4700 nM in test [3]; 4210 nM in test [4]; > 61000 nM in test [5].

As to `COC1(c2cc(=O)c3ccccc3o2)C=CC(=O)C=C1`, the IC50 in test [1] is 40900 nM; in test [2], 5410 nM; in test [3] it was 5490 nM; in test [4], 7990 nM; in test [5] it was > 74600 nM.

As for `COC1(c2cc(=O)c3ccc4ccccc4c3o2)C=CC(=O)C=C1`, the IC50 is 14400 nM in test [1]; 600 nM in test [2]; 1070 nM in test [3]; 2960 nM in test [4]; 28300 nM in test [5].

In the case of `COCOc1cc(O)c2c(=O)cc(C3(O)C=CC(=O)C=C3)oc2c1`, the IC50 in test [1] amounted to 15600 nM; in test [2], 2390 nM; in test [3], 1730 nM; in test [4], 5240 nM; in test [5], 24600 nM.

As for `COc1cccc2c1C(=O)c1c(O)c3c(c(O)c1C2=O)C[C@@](O)(C(=O)CO)C[C@@H]3O[C@H]1C[C@H](N)[C@H](O)[C@H](C)O1` [DOXORUBICIN], the IC50 in test [2] is 620 nM; in test [3], 140 nM; in test [4] it was 740 nM; in test [5] it was 360 nM.

On to `O=C1C=CC(O)(c2cc(=O)c3c(O)cc(O)cc3o2)C=C1` [PROTOAPIGENONE], for which the IC50 in test [1] stood at 8110 nM; in test [2], 2270 nM; in test [3], 1430 nM; in test [4], 3740 nM; in test [5], 13800 nM.
